Tested on: MDA-MB-231
Assay: Anticancer activity against human MDA-MB-231 cells assessed as cell growth promotion at 10^-5 M after 48 hrs by SRB assay relative to control
Format: functional
Compound `N#Cc1ccc(/C=C/c2nc3ccccc3nc2SCc2nc3ccccc3[nH]2)cc1` has an Activity of 97.02%.

Tested on: K562
Assay: Anticancer activity against human K562 cells assessed as cell growth promotion at 10^-5 M after 48 hrs by SRB assay relative to control
Format: functional
Compound `N#Cc1ccc(/C=C/c2nc3ccccc3nc2SCc2nc3ccccc3[nH]2)cc1` has an Activity of 99.2%.

Tested on: SF-268
Assay: Anticancer activity against human SF268 cells assessed as cell growth promotion at 10^-5 M after 48 hrs by SRB assay relative to control
Format: functional
Work on `N#Cc1ccc(/C=C/c2nc3ccccc3nc2SCc2nc3ccccc3[nH]2)cc1` yielded an Activity of 109%.

Tested on: SW-620
Assay: Anticancer activity against human SW620 cells assessed as cell growth promotion at 10^-5 M after 48 hrs by SRB assay relative to control
Format: functional
With `N#Cc1ccc(/C=C/c2nc3ccccc3nc2SCc2nc3ccccc3[nH]2)cc1` the Activity was 98.13%.

Tested on: CCRF-CEM
Assay: Anticancer activity against human CCRF-CEM cells assessed as cell growth promotion at 10^-5 M after 48 hrs by SRB assay relative to control
Format: functional
With `N#Cc1ccc(/C=C/c2nc3ccccc3nc2SCc2nc3ccccc3[nH]2)cc1` the Activity was 93.78%.

Tested on: RXF 393
Assay: Anticancer activity against human RXF393 cells assessed as cell growth promotion at 10^-5 M after 48 hrs by SRB assay relative to control
Format: functional
`N#Cc1ccc(/C=C/c2nc3ccccc3nc2SCc2nc3ccccc3[nH]2)cc1` gave an Activity of 107%.

Tested on: NCI-H23
Assay: Anticancer activity against human NCI-H23 cells assessed as cell growth promotion at 10^-5 M after 48 hrs by SRB assay relative to control
Format: functional
Compound `N#Cc1ccc(/C=C/c2nc3ccccc3nc2SCc2nc3ccccc3[nH]2)cc1` has an Activity of 105%.

Tested on: OVCAR-5
Assay: Anticancer activity against human OVCAR5 cells assessed as cell growth promotion at 10^-5 M after 48 hrs by SRB assay relative to control
Format: functional
For `N#Cc1ccc(/C=C/c2nc3ccccc3nc2SCc2nc3ccccc3[nH]2)cc1`, the Activity was 104%.

Tested on: SR
Assay: Anticancer activity against human SR cells assessed as cell growth promotion at 10^-5 M after 48 hrs by SRB assay relative to control
Format: functional
Work on `N#Cc1ccc(/C=C/c2nc3ccccc3nc2SCc2nc3ccccc3[nH]2)cc1` yielded an Activity of 97.73%.

Tested on: not listed separately
Assay: Anticancer activity against human Hs 578T cells assessed as cell growth promotion at 10^-5 M after 48 hrs by SRB assay relative to control
Format: functional
Compound `N#Cc1ccc(/C=C/c2nc3ccccc3nc2SCc2nc3ccccc3[nH]2)cc1` has an Activity of 107%.

Tested on: KM12
Assay: Anticancer activity against human KM12 cells assessed as cell growth promotion at 10^-5 M after 48 hrs by SRB assay relative to control
Format: functional
`N#Cc1ccc(/C=C/c2nc3ccccc3nc2SCc2nc3ccccc3[nH]2)cc1` showed an Activity of 104%.

Tested on: HL-60(TB)
Assay: Anticancer activity against human HL-60(TB) cells assessed as cell growth promotion at 10^-5 M after 48 hrs by SRB assay relative to control
Format: functional
Outline: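 NCI-60 single-dose screen: compound at 10^-5 M, 48 h at 37 °C, 5% CO2; cells grown in RPMI 1640 with 5% FBS and 2 mM L-glutamine, pre-incubated 24 h before dosing. Adherent cells fixed with cold TCA; endpoint is sulforhodamine B protein staining. Percent growth of treated cells is reported relative to untreated control.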
For `N#Cc1ccc(/C=C/c2nc3ccccc3nc2SCc2nc3ccccc3[nH]2)cc1`, the Activity was 94.7%.

Tested on: UO-31
Assay: Anticancer activity against human UO31 cells assessed as cell growth promotion at 10^-5 M after 48 hrs by SRB assay relative to control
Format: functional
`N#Cc1ccc(/C=C/c2nc3ccccc3nc2SCc2nc3ccccc3[nH]2)cc1` gave an Activity of 86.51%.

Tested on: NCI-H322M
Assay: Anticancer activity against human NCI-H322M cells assessed as cell growth promotion at 10^-5 M after 48 hrs by SRB assay relative to control
Format: functional
With `N#Cc1ccc(/C=C/c2nc3ccccc3nc2SCc2nc3ccccc3[nH]2)cc1` the Activity was 120%.

Tested on: OVCAR-3
Assay: Anticancer activity against human OVCAR3 cells assessed as cell growth promotion at 10^-5 M after 48 hrs by SRB assay relative to control
Format: functional
With `N#Cc1ccc(/C=C/c2nc3ccccc3nc2SCc2nc3ccccc3[nH]2)cc1` the Activity was 110%.

Tested on: HCT-15
Assay: Anticancer activity against human HCT15 cells assessed as cell growth promotion at 10^-5 M after 48 hrs by SRB assay relative to control
Format: functional
`N#Cc1ccc(/C=C/c2nc3ccccc3nc2SCc2nc3ccccc3[nH]2)cc1` showed an Activity of 114%.

Tested on: SNB-19
Assay: Anticancer activity against human SNB19 cells assessed as cell growth promotion at 10^-5 M after 48 hrs by SRB assay relative to control
Format: functional
With `N#Cc1ccc(/C=C/c2nc3ccccc3nc2SCc2nc3ccccc3[nH]2)cc1` the Activity was 100%.

Tested on: UACC-62
Assay: Anticancer activity against human UACC62 cells assessed as cell growth promotion at 10^-5 M after 48 hrs by SRB assay relative to control
Format: functional
Compound `N#Cc1ccc(/C=C/c2nc3ccccc3nc2SCc2nc3ccccc3[nH]2)cc1` has an Activity of 100%.

Tested on: U-251
Assay: Anticancer activity against human U251 cells assessed as cell growth promotion at 10^-5 M after 48 hrs by SRB assay relative to control
Format: functional
`N#Cc1ccc(/C=C/c2nc3ccccc3nc2SCc2nc3ccccc3[nH]2)cc1` gave an Activity of 107%.

Tested on: 786-0
Assay: Anticancer activity against human 786-0 cells assessed as cell growth promotion at 10^-5 M after 48 hrs by SRB assay relative to control
Format: functional
With `N#Cc1ccc(/C=C/c2nc3ccccc3nc2SCc2nc3ccccc3[nH]2)cc1` the Activity was 90.69%.

Tested on: HOP-62
Assay: Anticancer activity against human HOP62 cells assessed as cell growth promotion at 10^-5 M after 48 hrs by SRB assay relative to control
Format: functional
`N#Cc1ccc(/C=C/c2nc3ccccc3nc2SCc2nc3ccccc3[nH]2)cc1` gave an Activity of 99.49%.

Tested on: M14
Assay: Anticancer activity against human M14 cells assessed as cell growth promotion at 10^-5 M after 48 hrs by SRB assay relative to control
Format: functional
For `N#Cc1ccc(/C=C/c2nc3ccccc3nc2SCc2nc3ccccc3[nH]2)cc1`, the Activity was 99.32%.

Tested on: EKVX
Assay: Anticancer activity against human EKVX cells assessed as cell growth promotion at 10^-5 M after 48 hrs by SRB assay relative to control
Format: functional
Compound `N#Cc1ccc(/C=C/c2nc3ccccc3nc2SCc2nc3ccccc3[nH]2)cc1` has an Activity of 99.04%.

Tested on: CAKI-1
Assay: Anticancer activity against human Caki1 cells assessed as cell growth promotion at 10^-5 M after 48 hrs by SRB assay relative to control
Format: functional
Work on `N#Cc1ccc(/C=C/c2nc3ccccc3nc2SCc2nc3ccccc3[nH]2)cc1` yielded an Activity of 111%.

Tested on: NCI-H460
Assay: Anticancer activity against human NCI-H460 cells assessed as cell growth promotion at 10^-5 M after 48 hrs by SRB assay relative to control
Format: functional
`N#Cc1ccc(/C=C/c2nc3ccccc3nc2SCc2nc3ccccc3[nH]2)cc1` gave an Activity of 104%.

Tested on: UACC-257
Assay: Anticancer activity against human UACC257 cells assessed as cell growth promotion at 10^-5 M after 48 hrs by SRB assay relative to control
Format: functional
With `N#Cc1ccc(/C=C/c2nc3ccccc3nc2SCc2nc3ccccc3[nH]2)cc1` the Activity was 113%.

Tested on: MOLT-4
Assay: Anticancer activity against human MOLT4 cells assessed as cell growth promotion at 10^-5 M after 48 hrs by SRB assay relative to control
Format: functional
For `N#Cc1ccc(/C=C/c2nc3ccccc3nc2SCc2nc3ccccc3[nH]2)cc1`, the Activity was 88.59%.

Tested on: SK-MEL-5
Assay: Anticancer activity against human SK-MEL-5 cells assessed as cell growth promotion at 10^-5 M after 48 hrs by SRB assay relative to control
Format: functional
For `N#Cc1ccc(/C=C/c2nc3ccccc3nc2SCc2nc3ccccc3[nH]2)cc1`, the Activity was 101%.

Tested on: Malme-3M
Assay: Anticancer activity against human MALME-3M cells assessed as cell growth promotion at 10^-5 M after 48 hrs by SRB assay relative to control
Format: functional
In the case of `N#Cc1ccc(/C=C/c2nc3ccccc3nc2SCc2nc3ccccc3[nH]2)cc1`, the Activity was 90.35%.

Tested on: MDA-MB-435
Assay: Anticancer activity against human MDA-MB-435 cells assessed as cell growth promotion at 10^-5 M after 48 hrs by SRB assay relative to control
Format: functional
Work on `N#Cc1ccc(/C=C/c2nc3ccccc3nc2SCc2nc3ccccc3[nH]2)cc1` yielded an Activity of 109%.

Tested on: SN12C
Assay: Anticancer activity against human SN12C cells assessed as cell growth promotion at 10^-5 M after 48 hrs by SRB assay relative to control
Format: functional
Work on `N#Cc1ccc(/C=C/c2nc3ccccc3nc2SCc2nc3ccccc3[nH]2)cc1` yielded an Activity of 94.09%.

Tested on: HCT-116
Assay: Anticancer activity against human HCT116 cells assessed as cell growth promotion at 10^-5 M after 48 hrs by SRB assay relative to control
Format: functional
`N#Cc1ccc(/C=C/c2nc3ccccc3nc2SCc2nc3ccccc3[nH]2)cc1` gave an Activity of 88.47%.

Tested on: A498
Assay: Anticancer activity against human A498 cells assessed as cell growth promotion at 10^-5 M after 48 hrs by SRB assay relative to control
Format: functional
Work on `N#Cc1ccc(/C=C/c2nc3ccccc3nc2SCc2nc3ccccc3[nH]2)cc1` yielded an Activity of 105%.

Tested on: NCI/ADR-RES
Assay: Anticancer activity against human NCI/ADR-RES cells assessed as cell growth promotion at 10^-5 M after 48 hrs by SRB assay relative to control
Format: functional
With `N#Cc1ccc(/C=C/c2nc3ccccc3nc2SCc2nc3ccccc3[nH]2)cc1` the Activity was 103%.

Tested on: HT-29
Assay: Anticancer activity against human HT-29 cells assessed as cell growth promotion at 10^-5 M after 48 hrs by SRB assay relative to control
Format: functional
For `N#Cc1ccc(/C=C/c2nc3ccccc3nc2SCc2nc3ccccc3[nH]2)cc1`, the Activity was 89.43%.

Tested on: not listed separately
Assay: Anticancer activity against human […] cells assessed as cell growth promotion at 10^-5 M after 48 hrs by SRB assay relative to control
Format: functional
`N#Cc1ccc(/C=C/c2nc3ccccc3nc2SCc2nc3ccccc3[nH]2)cc1` showed an Activity of 102%.
